{
  "source": "paper PMC8929370",
  "about": "(Pharmacology Research & Perspectives, 2022)",
  "key": {"[1]": {"molecular_target": "human CB1 (hCB1) receptor (Homo sapiens, UniProt P21554)", "sequence (P21554 whole entry)": "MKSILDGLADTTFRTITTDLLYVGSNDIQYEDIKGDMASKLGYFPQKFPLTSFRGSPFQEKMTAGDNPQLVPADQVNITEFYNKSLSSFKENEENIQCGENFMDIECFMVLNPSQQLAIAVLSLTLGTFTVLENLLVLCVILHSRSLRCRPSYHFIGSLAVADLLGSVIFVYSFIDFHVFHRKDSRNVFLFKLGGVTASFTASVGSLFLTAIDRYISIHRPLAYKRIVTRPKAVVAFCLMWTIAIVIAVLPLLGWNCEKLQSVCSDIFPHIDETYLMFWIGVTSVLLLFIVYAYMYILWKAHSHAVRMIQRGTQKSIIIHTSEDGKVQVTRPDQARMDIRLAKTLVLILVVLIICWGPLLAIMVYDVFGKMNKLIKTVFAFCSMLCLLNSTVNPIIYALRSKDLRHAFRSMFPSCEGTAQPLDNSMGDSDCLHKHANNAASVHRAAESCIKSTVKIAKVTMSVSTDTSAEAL", "format": "binding", "settings": "for Rank order (affinity): rank of pKi among EG-018 and 13 analogues"}, "[2]": {"molecular_target": "T1, human CB1 (Homo sapiens, UniProt P21554)", "T1 sequence (P21554 whole entry)": "as above", "experiment": "Inhibition of FSK-stimulated cAMP", "format": "cell-based", "settings": "for Emax: HEK293, read-out: E MAX (±SEM), %; for Rank order efficacy: cAMP inhibition efficacy ranking"}, "[3]": {"molecular_target": "T1, human CB1", "experiment": "[35S]GTPγS binding in P2 membranes of HEK293 cells expressing hCB1", "format": "biochemical", "settings": "for Rank order efficacy: [35S]-GTPγS efficacy ranking; for Emax: read-out: E MAX (±SEM), %"}, "[4]": {"molecular_target": "T1, human CB1", "experiment": "Phospho-ERK AlphaLISA assay in 3HA-hCB1 HEK cells", "format": "cell-based", "settings": "10 µM alone", "procedure,_shortened": "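3HA-hCB1 HEK cells were plated at 2.5e4/well on poly-D-lysine-coated plates and serum-starved overnight after ~24 h in serum-free high-glucose DMEM with 1 mg/ml BSA. Drugs were made at 2x, prewarmed and dispensed in a 37°C waterbath, staggered so all stimulations ended together. The time course used 31.6 µM. Cells were lysed on ice and pERK read by AlphaLISA SureFire Ultra, in technical duplicate or quadruplicate.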"}},
  "data": [
    {"smiles": "O=C(c1ccc2c(c1)c1ccccc1n2CCN1CCOCC1)c1cc2ccccc2o1", "note": "[Compound 146, 1-Benzofuran-2-yl(9-(2-(morpholin-4-yl)ethyl)-9H-carbazol-3-yl)methanone]", "values": [
      {"measurement": "Ki", "setting": "[1]", "value": 295, "unit": "nM"},
      {"measurement": "Rank order (affinity)", "setting": "[1]", "value": 11},
      {"measurement": "EC50", "setting": "[2]", "value": 355, "unit": "nM"},
      {"measurement": "Emax", "setting": "[2]", "value": 38.5, "unit": "%"},
      {"measurement": "Rank order efficacy", "setting": "[2]", "value": 8}
    ]},
    {"smiles": "O=C(c1ccc2c(c1)c1ccccc1n2CCN1CCOCC1)c1cc2ccccc2[nH]1", "note": "[Compound 142, (9-(2-(Morpholin-4-yl)ethyl)-9H-carbazol-3-yl)(1H-indol-2-yl)methanone]", "values": [
      {"measurement": "EC50", "setting": "[3]", "value": 6170, "unit": "nM"},
      {"measurement": "Rank order efficacy", "setting": "[3]", "value": 6},
      {"measurement": "Emax", "setting": "[3]", "value": 123, "unit": "%"},
      {"measurement": "Rank order (affinity)", "setting": "[1]", "value": 14},
      {"measurement": "EC50", "setting": "[2]", "value": 1200, "unit": "nM"},
      {"measurement": "Emax", "setting": "[2]", "value": 31.5, "unit": "%"},
      {"measurement": "Rank order efficacy", "setting": "[2]", "value": 13}
    ]},
    {"smiles": "Cc1ccc(C(=O)c2ccc3c(c2)c2ccccc2n3CCN2CCOCC2)c2ccccc12", "note": "[Compound 141, (9-(2-(Morpholin-4-yl)ethyl)-9H-carbazol-3-yl)(4-methylnaphthalen-1-yl)methanone]", "values": [
      {"measurement": "EC50", "setting": "[3]", "value": 355, "unit": "nM"},
      {"measurement": "Rank order efficacy", "setting": "[3]", "value": 8},
      {"measurement": "Emax", "setting": "[3]", "value": 106, "unit": "%"},
      {"measurement": "Ki", "setting": "[1]", "value": 148, "unit": "nM"},
      {"measurement": "Rank order (affinity)", "setting": "[1]", "value": 8},
      {"measurement": "EC50", "setting": "[2]", "value": 83.2, "unit": "nM"},
      {"measurement": "Emax", "setting": "[2]", "value": 38.7, "unit": "%"},
      {"measurement": "Rank order efficacy", "setting": "[2]", "value": 7}
    ]},
    {"smiles": "O=C(c1ccc2c(c1)c1ccccc1n2CCCCCO)c1cccc2ccccc12", "note": "[Compound 045]", "values": [
      {"measurement": "EC50", "setting": "[3]", "value": 257, "unit": "nM"},
      {"measurement": "Rank order efficacy", "setting": "[3]", "value": 12},
      {"measurement": "Emax", "setting": "[3]", "value": 81.9, "unit": "%"},
      {"measurement": "Ki", "setting": "[1]", "value": 166, "unit": "nM"},
      {"measurement": "Rank order (affinity)", "setting": "[1]", "value": 9},
      {"measurement": "EC50", "setting": "[2]", "value": 148, "unit": "nM"},
      {"measurement": "Emax", "setting": "[2]", "value": 34.9, "unit": "%"},
      {"measurement": "Rank order efficacy", "setting": "[2]", "value": 9}
    ]},
    {"smiles": "O=C(c1ccc2c(c1)c1ccccc1n2CCN1CCOCC1)c1ccnc2ccccc12", "note": "[Compound 157, (9-(2-(Morpholin-4-yl)ethyl)-9H-carbazol-3-yl)(quinoline-4-yl)methanone]", "values": [
      {"measurement": "EC50", "setting": "[3]", "value": 257, "unit": "nM"},
      {"measurement": "Rank order efficacy", "setting": "[3]", "value": 10},
      {"measurement": "Emax", "setting": "[3]", "value": 88.2, "unit": "%"},
      {"measurement": "Ki", "setting": "[1]", "value": 589, "unit": "nM"},
      {"measurement": "Rank order (affinity)", "setting": "[1]", "value": 13},
      {"measurement": "EC50", "setting": "[2]", "value": 91.2, "unit": "nM"},
      {"measurement": "right-shift in the potency of the CP55940 response (cAMP)", "setting": "[2]; 10 µM antagonist, E MAX not reduced", "value": "approximately 1 log unit"},
      {"measurement": "Emax", "setting": "[2]", "value": 13.1, "unit": "%"},
      {"measurement": "Rank order efficacy", "setting": "[2]", "value": 14},
      {"measurement": "agonist response in pERK by compound alone", "setting": "[4]", "value": "not driving an agonist response in pERK"}
    ]},
    {"smiles": "O=C(NN1CCCCC1)c1nn(-c2ccc(Cl)cc2Cl)c2c1CCCc1cc(Cl)ccc1-2", "note": "[NESS‐0327, reference compound]", "values": [
      {"measurement": "inverse agonism in cAMP assay", "setting": "[2]; concentration-response, compared to SR141716A", "value": "approximately equivalent inverse agonism to SR141716A"}
    ]}
  ]
}
